Reference: ChEMBL document CHEMBL1133671, “Synthesis and SAR of new 5-phenyl-3-ureido-1,5-benzodiazepines as cholecystokinin-B receptor antagonists” (J Med Chem, 2000)

Legend:
[1] = species: Cavia porcellus; experiment: Selectivity factor between CCK-B and CCK-A receptors
[2] = biological target: T1, Cholecystokinin receptor type A (Rattus norvegicus, UniProt P30551); experiment: In vitro inhibition of binding of [3H]pCCK-8 against Cholecystokinin type A receptor of rat pancreatic membranes; type: cell membranes, Membrane
T1 sequence (P30551 whole entry): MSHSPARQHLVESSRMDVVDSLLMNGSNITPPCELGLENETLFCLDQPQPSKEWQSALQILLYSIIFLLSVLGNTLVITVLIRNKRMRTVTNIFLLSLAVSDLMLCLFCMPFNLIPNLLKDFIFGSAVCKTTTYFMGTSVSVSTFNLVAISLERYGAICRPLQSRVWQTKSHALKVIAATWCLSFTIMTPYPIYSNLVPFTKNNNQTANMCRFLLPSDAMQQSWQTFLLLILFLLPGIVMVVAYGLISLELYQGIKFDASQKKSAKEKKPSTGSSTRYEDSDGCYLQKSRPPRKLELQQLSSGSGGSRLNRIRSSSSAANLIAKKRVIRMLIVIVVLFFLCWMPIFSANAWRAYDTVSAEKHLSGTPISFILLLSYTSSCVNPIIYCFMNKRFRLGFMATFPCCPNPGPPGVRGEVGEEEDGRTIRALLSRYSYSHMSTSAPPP
Summary of the method: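 Radioligand displacement of [3H]CCK-8S from membranes: rat pancreas for the CCK-A receptor and guinea-pig cerebral cortex for the CCK-B receptor, using slightly modified published methods. Values are means of n experiments.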

| SMILES | Ratio [1] | Ki [2] [nM] |
| --- | --- | --- |
| O=C(Nc1ccc(Br)cc1)NC1C(=O)N(CC23C[C@H]4C[C@@H](C2)C[C@@H](C3)C4)c2ccccc2N(c2ccccc2)C1=O (stereo not given in full) | 2460 | 3470 |
| CC(C)(C)CCN1C(=O)C(NC(=O)Nc2cccc(C#N)c2)C(=O)N(c2ccccc2)c2ccccc21 (stereo not given) | 151 | 97.7 |
| CN(C)c1cccc(NC(=O)NC2C(=O)N(c3ccccc3)c3ccccc3N(C3[C@H]4C[C@@H]5C[C@@H](C[C@H]3C5)C4)C2=O)c1 (stereo not given in full) | 60 | 141 |
| O=C(Nc1cccc(Cl)c1)NC1C(=O)N(c2ccccc2)c2ccccc2N(C2CC3CCC2C3)C1=O (stereo not given) | 28 | 47.9 |
| CSc1cccc(NC(=O)NC2C(=O)N(CCC34C[C@H]5C[C@@H](C3)C[C@@H](C4)C5)c3ccccc3N(c3ccccc3)C2=O)c1 (stereo not given in full) | 4 | 251 |
| CC(=O)Nc1cccc(NC(=O)NC2C(=O)N(CC34C[C@H]5C[C@@H](C3)C[C@@H](C4)C5)c3ccccc3N(c3ccccc3)C2=O)c1 (stereo not given in full) | 591 | 1510 |
| CN(C)c1cccc(NC(=O)NC2C(=O)N(c3ccccc3)c3ccccc3N(C3CC4CCC3C4)C2=O)c1 (stereo not given) | 40 | 44.7 |
| O=C(Nc1cccc(C2N=NN=N2)c1)NC1C(=O)N(c2ccccc2)c2ccccc2N(C2[C@H]3C[C@@H]4C[C@@H](C[C@H]2C4)C3)C1=O (stereo not given in full) | 47 | 97.7 |
| CN(C)c1cccc(NC(=O)NC2C(=O)N(CCC34C[C@H]5C[C@@H](C3)C[C@@H](C4)C5)c3ccccc3N(c3ccccc3)C2=O)c1 (stereo not given in full) | 22 | 295 |
| O=Cc1cccc(NC(=O)NC2C(=O)N(CC34C[C@H]5C[C@@H](C3)C[C@@H](C4)C5)c3ccccc3N(c3ccccc3)C2=O)c1 (stereo not given in full) | 1180 | 1120 |
| CCOC(=O)c1cccc(NC(=O)NC2C(=O)N(CC34C[C@H]5C[C@@H](C3)C[C@@H](C4)C5)c3ccccc3N(c3ccccc3)C2=O)c1 (mixture of isomers) | 275 | 813 |
| CN(C)c1cccc(NC(=O)NC2C(=O)N(CC34C[C@H]5C[C@@H](C3)C[C@@H](C4)C5)c3ccccc3N(c3ccccc3)C2=O)c1 (mixture of isomers) | 398 | 447 |
| CC(C)Cn1nnc(-c2cccc(NC(=O)NC3C(=O)N(CCC(C)(C)C)c4ccccc4N(c4ccccc4)C3=O)c2)n1 (racemic) | 20 | 49 |
| O=C(Nc1ccccc1)NC1C(=O)N(CCC2CCCC2)c2ccccc2N(c2ccccc2F)C1=O (racemic) | 138 | 100 |
| O=C(Nc1cccc(C(=O)O)c1)NC1C(=O)N(CC23C[C@H]4C[C@@H](C2)C[C@@H](C3)C4)c2ccccc2N(c2ccccc2)C1=O (mixture of isomers) | 646 | 631 |
| CSc1cccc(NC(=O)NC2C(=O)N(CCC(C)C)c3ccccc3N(c3ccccc3F)C2=O)c1 (racemic) | 110 | 36.3 |
| O=C(Nc1cccc(Br)c1)NC1C(=O)N(CC23C[C@H]4C[C@@H](C2)C[C@@H](C3)C4)c2ccccc2N(c2ccccc2)C1=O (mixture of isomers) | – | 191 |
| CC(C)(C)CCN1C(=O)C(NC(=O)Nc2cccc(OC(F)(F)F)c2)C(=O)N(c2ccccc2)c2ccccc21 (racemic) | 38 | 112 |
| O=C(Nc1ccccc1)NC1C(=O)N(c2ccccc2)c2ccccc2N(C2CC3CCC2C3)C1=O (racemic) | 162 | 251 |
| CSc1cccc(NC(=O)NC2C(=O)N(CCC(C)(C)C)c3ccccc3N(c3ccccc3)C2=O)c1 (racemic) | 15 | 7.41 |
| CCCCN1C(=O)C(NC(=O)Nc2ccccc2)C(=O)N(c2ccccc2)c2ccccc21 (racemic) | 89 | 550 |
| O=C(Nc1cccc([N+](=O)[O-])c1)NC1C(=O)N(CC23C[C@H]4C[C@@H](C2)C[C@@H](C3)C4)c2ccccc2N(c2ccccc2)C1=O (mixture of isomers) | 158 | 302 |
| CC(O)C(O)Nc1cccc(NC(=O)NC2C(=O)N(CC34C[C@H]5C[C@@H](C3)C[C@@H](C4)C5)c3ccccc3N(c3ccccc3)C2=O)c1 (mixture of isomers) [listing 1 of 2 here] | – | 631 |
| O=C(Nc1cccc(C2N=NN=N2)c1)NC1C(=O)N(CCC2CCCC2)c2ccccc2N(c2ccccc2F)C1=O (racemic) | 468 | 120 |
| O=C(Nc1ccccc1)NC1C(=O)N(CCc2ccccc2)c2ccccc2N(c2ccccc2)C1=O (racemic) | 32 | 269 |
| CC(C)(C)CCN1C(=O)C(NC(=O)Nc2ccccc2)C(=O)N(c2ccccc2F)c2ccccc21 (racemic) | 74 | 70.8 |

| SMILES | Ratio [1] | Ki [2] [nM] |
| --- | --- | --- |
| CSc1cccc(NC(=O)NC2C(=O)N(CCC(C)(C)C)c3ccccc3N(c3ccccc3F)C2=O)c1 (racemic) | 16 | 11.7 |
| CN(C)c1cccc(NC(=O)NC2C(=O)N(CCC(C)(C)C)c3ccccc3N(c3ccccc3F)C2=O)c1 (racemic) | 32 | 19.5 |
| CC(C)CC(C)N1C(=O)C(NC(=O)Nc2ccccc2)C(=O)N(c2ccccc2)c2ccccc21 (racemic) | 55 | 115 |
| O=C(Nc1ccccc1)NC1C(=O)N(CCC23C[C@H]4C[C@@H](C2)C[C@@H](C3)C4)c2ccccc2N(c2ccccc2)C1=O (mixture of isomers) | 6 | 219 |
| CC(C)CCN1C(=O)C(NC(=O)Nc2ccccc2)C(=O)N(c2ccccc2F)c2ccccc21 (racemic) | 25 | 195 |
| CC(C)CCN1C(=O)C(NC(=O)Nc2cccc(N(C)C)c2)C(=O)N(c2ccccc2F)c2ccccc21 (racemic) [listing 1 of 2 here] | – | 126 |
| O=C(Nc1ccccc1)NC1C(=O)N(CC2[C@H]3C[C@@H]4C[C@@H](C[C@H]2C4)C3)c2ccccc2N(c2ccccc2)C1=O (mixture of isomers) | 48 | 83.2 |
| CC(C)C(C)CN1C(=O)C(NC(=O)Nc2ccccc2)C(=O)N(c2ccccc2)c2ccccc21 (racemic) | 110 | 123 |
| CN(C)c1ccc(NC(=O)NC2C(=O)N(CCC3CCCC3)c3ccccc3N(c3ccccc3F)C2=O)cc1 (racemic) | 141 | 661 |
| CC(C)(C)CCN1C(=O)C(NC(=O)Nc2ccccc2)C(=O)N(c2ccccc2)c2ccccc21 (racemic) | 166 | 112 |
| CN(C)c1cccc(NC(=O)NC2C(=O)N(CCC3CCCC3)c3ccccc3N(c3ccccc3F)C2=O)c1 (racemic) | 71 | 47.9 |
| CC(C)CCN1C(=O)C(NC(=O)Nc2cccc(N(C)C)c2)C(=O)N(c2ccccc2F)c2ccccc21 (racemic) [listing 2 of 2 here] | 501 | – |
| CC(O)C(O)Nc1cccc(NC(=O)NC2C(=O)N(CC34C[C@H]5C[C@@H](C3)C[C@@H](C4)C5)c3ccccc3N(c3ccccc3)C2=O)c1 (mixture of isomers) [listing 2 of 2 here] | 575 | – |
| O=C(O)CCCOc1ccc(NC(=O)NC2C(=O)N(CC34C[C@H]5C[C@@H](C3)C[C@@H](C4)C5)c3ccccc3N(c3ccccc3)C2=O)cc1 (single isomer, unassigned; (+)) | > 2630 | > 10000 |
| O=C(Nc1cccc(O)c1)NC1C(=O)N(CC23C[C@H]4C[C@@H](C2)C[C@@H](C3)C4)c2ccccc2N(c2ccccc2)C1=O (single isomer, unassigned; (+)) | 550 | 1580 |
| Nc1cccc(NC(=O)NC2C(=O)N(CC34C[C@H]5C[C@@H](C3)C[C@@H](C4)C5)c3ccccc3N(c3ccccc3)C2=O)c1 (single isomer, unassigned; (+)) | 13800 | 4070 |
| CC(O)C(O)Nc1cccc(NC(=O)NC2C(=O)N(CC34C[C@H]5C[C@@H](C3)C[C@@H](C4)C5)c3ccccc3N(c3ccccc3)C2=O)c1 (single isomer, unassigned; (+)) [listing 1 of 2 here] | – | 7410 |
| CC(C)CCN1C(=O)C(NC(=O)Nc2cccc(N(C)C)c2)C(=O)N(c2ccccc2F)c2ccccc21 (single isomer, unassigned; (+)) [listing 1 of 2 here] | – | 200 |
| O=C(Nc1cccc(C(=O)OCCN2CCOCC2)c1)NC1C(=O)N(CC23C[C@H]4C[C@@H](C2)C[C@@H](C3)C4)c2ccccc2N(c2ccccc2)C1=O (single isomer, unassigned; (+)) | 603 | 339 |
| O=C(Nc1cccc(CO)c1)NC1C(=O)N(CC23C[C@H]4C[C@@H](C2)C[C@@H](C3)C4)c2ccccc2N(c2ccccc2)C1=O (single isomer, unassigned; (+)) | 12000 | 2140 |
| CC(C)CCN1C(=O)C(NC(=O)Nc2cccc(N(C)C)c2)C(=O)N(c2ccccc2F)c2ccccc21 (single isomer, unassigned; (+)) [listing 2 of 2 here] | 933 | – |
| CC(O)C(O)Nc1cccc(NC(=O)NC2C(=O)N(CC34C[C@H]5C[C@@H](C3)C[C@@H](C4)C5)c3ccccc3N(c3ccccc3)C2=O)c1 (single isomer, unassigned; (+)) [listing 2 of 2 here] | 11000 | – |
| O=C(Nc1ccccc1)NC1C(=O)N(CC23C[C@H]4C[C@@H](C2)C[C@@H](C3)C4)c2ccccc2N(c2ccccc2)C1=O (single isomer, unassigned; (-)) | – | 479 |
| CC(C)CCN1C(=O)C(NC(=O)Nc2cccc(N(C)C)c2)C(=O)N(c2ccccc2F)c2ccccc21 (single isomer, unassigned; (-)) [listing 1 of 2 here] | – | 72.4 |
| CC(C)CCN1C(=O)C(NC(=O)Nc2cccc(N(C)C)c2)C(=O)N(c2ccccc2F)c2ccccc21 (single isomer, unassigned; (-)) [listing 2 of 2 here] | 39 | – |
